From PubChem BioAssay
STAT3 act: activators of IL-6 induced STAT3 signaling. U3A cells, IL-6 STAT3-luciferase reporter, luminescence; 100% = signal with IL-6 EC80 alone. activation (% of control), % at 5.6 µM. hit rate 0.91% among 190,000;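 active = activation above the screen-wide mean of compound activation plus 3 SD, cut at about 130% in these data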
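system = STAT3-luciferase reporter U3A cells | reagent = IL-6 stimulus at 33 ng/mL final | timing = 1 h compound pre-exposure, 6 h IL-6 stimulation, 37 °C | measured by = luminescence | evaluation = % activation versus median of IL-6-stimulated wells | control set = IL-6-only wells as 100% reference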
STAT1 activator: activators of IFN-gamma induced STAT1 signaling; NIH 3T3 STAT1-luciferase reporter, luminescence; 100% = IFN-gamma alone, no compound; activation (% of control), % at 5.5 µM; hit rate 2.6% among 200,000;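 active = activation above the screen-wide mean activation plus 3 SD, cut at about 130% in these data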
APP 5'UTR act: activates APP 5'UTR luciferase reporter | SH-SY5Y APP 5'UTR luciferase reporter, luminescence; zero percent = DMSO vehicle wells | activation, % at 2 µM | hit rate 1% among 190,000 | AID 1276;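 active = activation above a set limit, based on mean plus 3 SD of controls, cut at about 140% in these data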
STAT3 blocker: reduces IL-6 driven STAT3 reporter signal; inhibition, % at 5.5 µM; AID 862; U3A cells, IL-6 STAT3-luciferase reporter, luminescence; host cell line lacks STAT1; hit rate 0.89% among 190,000;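 active = inhibition above the mean inhibition across all screened compounds plus 3 SD, cut at about 44% in these data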
STAT1 blocker: inhibitors of IFN-gamma induced STAT1 signaling. AID 920. NIH 3T3 STAT1-luciferase reporter, luminescence. hit rate 0.35% among 200,000. inhibition, % at 5.5 µM;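 active = inhibition above a set limit, the mean inhibition across all tested compounds plus 3 SD, cut at about 34% in these data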
NF-kB expr up: NF-kB expression increase, human neuronal cells; hit rate 1.6% among 190,000; NF-kB reporter expression; active compounds read high; fold change at 12.5 µM; in the data active = fold change above about 3.3
Of the large screens only hits and unclear results are named; the others gave an inactive call; ! = a repeat was not active. The list is not random: actives were taken first. Their share in the collection is about 4.9%.

CN1CCN(/N=C/c2cccc(Cl)c2Cl)CC1	none
Cc1nn(C)cc1C1C(C#N)=C(N)N(c2ccc(F)c([N+](=O)[O-])c2)C2=C1C(=O)CCC2 (centres undefined)	none
CC(C)(C)C(=O)N1CCc2cc(-c3csc(N)n3)ccc21	STAT3 blocker 85, STAT1 blocker 37
CSc1ccc(/C=C/C(=O)c2ccc(NC(=O)C(C)C)cc2)cc1	none
O=C(Nc1cccc(NC(=O)c2ccc3c(c2)OCO3)c1)c1ccccc1	none
COc1cc(C(=O)Oc2c(CN3CCOCC3)cc(Cl)c3cccnc23)cc(OC)c1OC	NF-kB expr up 3.8
COCC(=O)Nc1nnc(-c2ccc(C(C)(C)C)cc2)s1	STAT1 activator 135.8, APP 5'UTR act 141.7, NF-kB expr up 8.37
COc1cc(/C=N/N=C2/NC(=O)C(CC(=O)O)S2)ccc1OCc1ccc(Cl)cc1 (centres undefined)	STAT1 activator 130
Sc1oc(-c2ccccc2)cc1C=Nc1ccccc1	STAT1 activator 133.5
NS(=O)(=O)c1ccc(CCN=C(NS(=O)(=O)c2cccs2)c2ccccc2)cc1	none
c1ccc(SCCOCCn2cncn2)cc1	none
CCC(=O)Oc1ccc(C(=O)Nc2ccc([N+](=O)[O-])cc2)cc1	STAT1 activator 134
Cc1cc(O)c(NC(=O)c2cc([N+](=O)[O-])ccc2Cl)cc1C	STAT3 act 134
Cc1ccc(/C(N)=N/OC(=O)/C=C/c2ccccc2)cc1	none
C=CCOc1ccc(/C=N/Nc2ccccn2)cc1OC	STAT1 activator 138.4
Cc1sc(=NC(=O)c2ccco2)n(C)c1-c1ccccc1	NF-kB expr up 5.1
CCCN(C(=O)c1ccco1)c1nnc(-c2cccc(C)c2)s1	none
Cc1ccc(Cc2cnc(NC(=O)C3CCCO3)s2)cc1 (centres undefined)	STAT1 activator 135, APP 5'UTR act 145, NF-kB expr up 4.5
Cc1csc2nc(CSc3nc4ccccc4o3)c(Br)n12	STAT1 activator 146
Cc1csc(Nc2ccccc2)n1	none
O=C(Nc1ccc2c(c1)OCO2)c1ccc2c(c1)OCO2	STAT1 activator 132, APP 5'UTR act 138, NF-kB expr up 8
CSc1cccc(NC(=O)c2cnccn2)c1	none
N#C/C(=C\c1ccc([N+](=O)[O-])o1)c1nc2ccccc2[nH]1	none
CCCc1cc(C(=O)Nc2cc(Br)ccc2O)no1	NF-kB expr up 5.5
Cc1ccc(Nc2nc(N)c([N+](=O)[O-])c(NCc3ccco3)n2)cc1C	STAT1 activator 139
c1ccc(-c2cnnc(N3CCCCC3)n2)cc1	STAT1 activator 142
Nc1ccc2oc(-c3cc(Br)ccc3Cl)nc2c1	none
CC(=O)/C=C(\C)Nc1c(C)n(C)n(-c2ccccc2)c1=O	none
Cn1c(=O)cc(OCC(=O)NCc2cccs2)c2ccccc21	none
COc1ccc2c(=O)c(-c3ccccc3)coc2c1	STAT1 activator 130, APP 5'UTR act 158, NF-kB expr up 7.3
Cc1c(N/C=C/C(=O)c2cccs2)c(=O)n(-c2ccccc2)n1C	none
O=C(O)c1cccc(NC(=S)N/N=C/c2ccccn2)c1	STAT3 blocker 91, STAT1 blocker 79
O=C(COc1cccc2ccccc12)N/N=C/c1ccccc1OCc1ccc(C(=O)O)cc1	none
Cc1ccc(/C(CSc2nccn2-c2ncc(C(F)(F)F)cc2Cl)=N\O)cc1	none
O=[N+]([O-])c1cc2c(cc1C=Nc1ccccc1)OCO2	none
O=C(NCC1CCCO1)c1cc(-c2ccc(Cl)cc2Cl)on1 (centres undefined)	NF-kB expr up 3.4
O=c1[nH]c(SCc2nc3c(cnn3-c3ccccc3)c(=O)[nH]2)nc2ccccc12	STAT3 act 160
CC(=O)/C=C(/C)NC(Cc1c[nH]c2ccccc12)C(=O)O (centres undefined)	STAT3 act 133.1!
COc1ccc(-c2nc3cc([N+](=O)[O-])ccc3o2)cc1	STAT1 activator 150, APP 5'UTR act 170, NF-kB expr up 5.2
O=C(O)CCC(=O)Nc1nc2ccccc2s1	none
CCC(=O)Oc1ccc(C(=O)Nc2ccc3c(c2)OCO3)cc1	STAT1 activator 137, APP 5'UTR act 142
O=c1[nH]c(CSc2nc3ccccc3[nH]2)nc2c1cnn2-c1ccccc1	none
NC(=O)C(=O)N/N=C1\CCc2ccccc21	STAT1 activator 131
O=c1[nH]c(/C=C2\C=Nc3ccccc32)c(O)n1Cc1ccccc1F	NF-kB expr up 6.94
CC(C)CCN1CCN(Cc2nc(-c3ccc(F)cc3)cs2)CC1CCO (centres undefined)	none (no result: NF-kB expr up)
Cn1c(=NC(=O)c2cccc([N+](=O)[O-])c2)sc2ccccc21	STAT3 act 136, STAT1 activator 170, NF-kB expr up 4.2
Cn1c(Cl)cnc1C(O)c1ccccc1 (centres undefined)	none
COc1ccc(OC)c(N/C(C)=C/C(=O)c2ccccc2)c1	STAT1 activator 134
Cc1ccc(C)c(NC(=O)Cn2nnc(-c3ccc(N4CCOCC4)cc3)n2)c1	none
Cn1c(NC(=O)CCc2ccccc2)cc(=O)n(C)c1=O	STAT1 activator 138
Cc1sc(-c2cccnc2)nc1OC(=O)C1CC1	none
COc1cccc(C(=O)N/N=c2\sc3ccccc3n2C)c1	none
CC(C)N1CCN(Cc2cccc(-n3cccn3)c2)CC1CCO (centres undefined)	none
O=[N+]([O-])c1nn(-c2ccc3c(c2)OCCO3)n(O)c1=Nc1ccccc1	STAT3 blocker 90, STAT1 blocker 46
CC(=O)Nc1cccc(/C(C)=N/NS(=O)(=O)c2ccc(C)cc2)c1	none
Clc1ccc(-c2nnc(SCc3ccon3)o2)c(Cl)c1	STAT1 activator 141, APP 5'UTR act 144, NF-kB expr up 9.7
Cn1cc([N+](=O)[O-])c(C(=O)Nc2ccc(-c3nc4ccccc4[nH]3)cc2)n1	NF-kB expr up 9.5
CCOC(=O)c1sc(NC(=O)Cc2ccc(C)cc2)nc1C	none
O=C(CSCC(=O)Nc1nc(-c2ccc3c(c2)OCO3)cs1)Nc1nccs1	none (no result: STAT3 act, STAT3 blocker)
Cc1sc2nc3ccc(N4CCCCC4)nn3c(=O)c2c1C	none
c1ccc(-c2nc3ccccc3[nH]2)nc1	STAT1 activator 137
Nc1nc2c(s1)COc1ccccc1-2	none
CCC(C)NS(=O)(=O)c1ccc(S(=O)(=O)N2CCCC3(CCCCC3)C2)cc1 (centres undefined)	none
Cc1ccc(COn2c(-c3ccc(Cl)cc3)nc3ccc([N+](=O)[O-])cc32)cc1	STAT1 activator 135.0, NF-kB expr up 5.32 (no result: APP 5'UTR act)
COc1ccc(CNC(=O)CSc2nc3[nH]ncc3c(=O)n2-c2ccccc2Br)cc1	none
COc1ccc(/C=C2\SC(=O)N(CCNC(=O)C3CCN(S(=O)(=O)c4cccs4)CC3)C2=O)cc1	STAT1 activator 138
CC(NC(=O)CN1CCc2ccccc21)c1ccccc1 (centres undefined)	none
CC(C)(C)OC(=O)N/N=C/c1cccc([N+](=O)[O-])c1	STAT1 activator 130, NF-kB expr up 3.9
CCc1ccc(NC(=O)C(=O)NCc2ccccn2)cc1	STAT1 activator 132
N=C1C(c2nc3ccccc3s2)=C(O)CN1Cc1ccccc1	STAT1 activator 131.0
COc1ccc(NC(=O)c2noc3c2CCC3)cc1	STAT1 activator 139, APP 5'UTR act 143, NF-kB expr up 4
